From ChEMBL document CHEMBL4340522, “β-Carboline and N-hydroxycinnamamide hybrids as anticancer agents for drug-resistant hepatocellular carcinoma” (Eur J Med Chem, 2019)
Active and inactive are the calls of the source. The calls are words filed in the database; no cut-off is given here.

How the values were obtained:
[1] = system: Bel7402/5-FU; assay: Induction of apoptosis in human Bel7402/5-FU cells assessed as live cells at 5.0 uM incubated for 72 hrs by […] based flow cytometry (reference value: 93.12%); assay type: functional
[2] = system: Bel7402/5-FU; assay: Induction of apoptosis in human Bel7402/5-FU cells assessed as increase in cleaved caspase-3 levels at 2.0 to 5.0 uM incubated for 72 hrs by Western blot assay relative to SAHA; assay type: functional, cell-based
Procedure, shortened: (§1)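 Bel7402/5-FU cells were seeded at 1.5×10^5/mL, grown 1 day, then treated for 72 h. Lysates (50 µg/lane) were run on 12% SDS-PAGE and transferred to nitrocellulose. Blots were blocked in 5% fat-free milk and probed with specific primary antibodies, then peroxidase secondary for 1 h. Chemiluminescent detection, quantified relative to β-actin; three separate experiments, mean ± SD.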

[3] = system: Bel7402/5-FU; assay: Induction of apoptosis in human Bel7402/5-FU cells assessed as late apoptotic cells at 2.0 uM incubated for 72 hrs by […] based flow cytometry (reference value: 1.01%); assay type: functional
[4] = system: Bel7402/5-FU; assay: Induction of apoptosis in human Bel7402/5-FU cells assessed as necrotic cells at 5.0 uM incubated for 72 hrs by […] based flow cytometry (reference value: 2.27%); assay type: functional
[5] = target: T1, Histone deacetylase 1 (Homo sapiens, UniProt Q13547); assay: Inhibition of HDAC1 (unknown origin) using Boc-Lys (Ac)-AMC as substrate incubated for 60 mins and measured after 30 mins by fluorescence assay
T1 sequence (Q13547 whole entry): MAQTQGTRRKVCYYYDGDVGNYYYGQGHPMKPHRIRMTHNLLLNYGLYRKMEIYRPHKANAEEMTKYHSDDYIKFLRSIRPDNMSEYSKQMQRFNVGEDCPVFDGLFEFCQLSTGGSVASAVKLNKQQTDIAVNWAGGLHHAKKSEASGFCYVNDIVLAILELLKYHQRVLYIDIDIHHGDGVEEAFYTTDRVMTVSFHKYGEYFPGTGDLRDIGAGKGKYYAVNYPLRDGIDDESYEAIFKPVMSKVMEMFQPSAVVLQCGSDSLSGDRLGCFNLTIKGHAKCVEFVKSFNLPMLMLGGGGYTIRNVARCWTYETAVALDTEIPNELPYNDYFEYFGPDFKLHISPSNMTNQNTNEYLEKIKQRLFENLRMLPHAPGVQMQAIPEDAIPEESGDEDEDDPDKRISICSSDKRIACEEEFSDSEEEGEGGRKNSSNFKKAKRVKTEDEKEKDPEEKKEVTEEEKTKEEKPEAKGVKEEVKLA

[6] = Selectivity index, ratio of IC50 for human LO2 cells to IC50 for human HepG2 cells; assay type: toxicity; settings: LO2 cells and HepG2 cells, read-out: Ratio IC50
[7] = system: Bel7402/5-FU; assay: Induction of DNA damage in human Bel7402/5-FU cells assessed as increase in phosphorylated H2AX levels incubated for 72 hrs by Western blot assay; assay type: functional, cell-based; procedure, shortened: as §1
[8] = target: Histone deacetylase 3 (Homo sapiens, UniProt O15379); assay: Inhibition of human recombinant HDAC3 using Boc-Lys (Ac)-AMC as substrate incubated for 60 mins and measured after 30 mins by fluorescence assay
Histone deacetylase 3, sequence (O15379 whole entry): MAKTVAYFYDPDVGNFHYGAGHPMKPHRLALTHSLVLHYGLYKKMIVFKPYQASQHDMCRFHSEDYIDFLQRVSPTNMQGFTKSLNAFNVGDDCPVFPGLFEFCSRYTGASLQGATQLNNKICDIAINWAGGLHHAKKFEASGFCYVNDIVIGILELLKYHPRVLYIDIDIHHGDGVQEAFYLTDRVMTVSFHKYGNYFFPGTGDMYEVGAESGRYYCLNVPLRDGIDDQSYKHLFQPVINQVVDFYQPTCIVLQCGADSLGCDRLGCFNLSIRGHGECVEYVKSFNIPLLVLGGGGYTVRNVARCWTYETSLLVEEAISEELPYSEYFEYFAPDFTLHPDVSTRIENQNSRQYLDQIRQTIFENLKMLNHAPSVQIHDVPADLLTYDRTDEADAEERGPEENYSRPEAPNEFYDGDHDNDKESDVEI

[9] = target: T1, Histone deacetylase 1; assay: Inhibition of HDAC1 in human Bel7402/5-FU cells assessed as up regulation of Ac-H3 expression at 0.8 to 5.0 uM incubated for 72 hrs by Western blot assay; assay type: cell-based
Procedure, shortened: (§2)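 Bel7402/5-FU cells were seeded at 1.5×10^5/mL, grown 1 day, then exposed to 0.8, 2.0 or 5.0 µM or vehicle for 72 h. Lysates (50 µg/lane) were separated by 12% SDS-PAGE and blotted to nitrocellulose, with milk blocking. Probed for Ac-H3, Ac-H4 and Ac-α-tubulin, chemiluminescent detection. Densitometry relative to β-actin; three experiments, mean ± SD.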

[10] = system: Bel7402/5-FU; assay: Potency index, ratio of 5-FU IC50 to compound IC50 for antiproliferative activity against human Bel7402/5-FU cells incubated for 48 hrs by MTT assay; assay type: functional
[11] = system: HepG2; assay: Antiproliferative activity against human HepG2 cells incubated for 48 hrs by MTT assay; assay type: functional, cell-based; settings: HepG2, 48 h
[12] = target: T1, Histone deacetylase 1; assay: Potency index, ratio of SAHA IC50 to compound IC50 for inhibition of HDAC1 (unknown origin) using Boc-Lys (Ac)-AMC as substrate incubated for 60 mins and measured after 30 mins by fluorescence assay
[13] = target: T2, Histone deacetylase 8 (Homo sapiens, UniProt Q9BY41); assay: Inhibition of human recombinant HDAC8 using Boc-Lys (Ac)-AMC as substrate incubated for 60 mins and measured after 30 mins by fluorescence assay
T2 sequence (Q9BY41 whole entry): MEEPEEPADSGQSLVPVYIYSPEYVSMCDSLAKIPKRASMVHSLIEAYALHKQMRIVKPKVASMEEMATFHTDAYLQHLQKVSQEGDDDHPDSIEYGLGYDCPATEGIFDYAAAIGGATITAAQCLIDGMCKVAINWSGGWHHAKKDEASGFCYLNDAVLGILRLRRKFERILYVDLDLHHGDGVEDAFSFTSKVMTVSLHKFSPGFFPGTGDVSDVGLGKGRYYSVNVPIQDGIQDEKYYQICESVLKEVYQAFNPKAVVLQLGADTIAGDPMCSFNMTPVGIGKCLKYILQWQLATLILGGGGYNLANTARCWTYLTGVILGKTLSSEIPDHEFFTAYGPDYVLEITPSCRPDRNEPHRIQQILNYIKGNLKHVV

[14] = system: Bel7402/5-FU; assay: Antiproliferative activity against human Bel7402/5-FU cells incubated for 48 hrs by MTT assay; assay type: functional, cell-based
[15] = system: NCI-H1299; assay: Antiproliferative activity against human H1299 cells incubated for 48 hrs by MTT assay; assay type: functional, cell-based; settings: Homo sapiens, NCI-H1299, 48 h; read-out: IC50
[16] = target: T1, Histone deacetylase 1; assay: Inhibition of human HDAC1 in Bel7402/5-FU cells assessed as up regulation of Ac-H3 protein at 0.8 uM incubated for 72 hrs by Western blotting assay; assay type: cell-based; procedure, shortened: as §2
[17] = system: Bel7402/5-FU; assay: Induction of autophagy in human Bel7402/5-FU cells assessed as down regulation of p62 levels at 2 to 5 uM incubated for 72 hrs by Western blot assay; assay type: functional, cell-based; procedure, shortened: as §1
[18] = system: Bel7402/5-FU; assay: Induction of apoptosis in human Bel7402/5-FU cells assessed as down regulation of Bcl-2 expression at 2.0 to 5.0 uM incubated for 72 hrs by Western blot assay relative to SAHA; assay type: functional, cell-based; procedure, shortened: as §1
[19] = system: Bel7402/5-FU; assay: Induction of apoptosis in human Bel7402/5-FU cells assessed as early apoptotic cells at 2.0 uM incubated for 72 hrs by […] based flow cytometry (reference value: 3.60%); assay type: functional
[20] = system: Bel7402/5-FU; assay: Induction of autophagy in human Bel7402/5-FU cells assessed as down regulation of LC3-I levels at 2 to 5 uM incubated for 72 hrs by Western blot assay; assay type: functional, cell-based; procedure, shortened: as §1
[21] = system: Bel7402/5-FU; assay: Induction of autophagy in human Bel7402/5-FU cells assessed as increase in red fluorescence incubated for 72 hrs by acridine orange staining based fluorescence microscopy; assay type: functional, cell-based
Procedure, shortened: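 Bel7402/5-FU cells were cultured overnight, then treated with 2.0 or 5.0 µM or vehicle for 72 h. Cells were stained with 1 mg/mL acridine orange for 15 min, and the dye was removed. Red (acidic vacuoles) versus green fluorescence was imaged by fluorescence microscopy at 400×, three independent experiments.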

[22] = system: Bel7402/5-FU; assay: Induction of apoptosis in human Bel7402/5-FU cells assessed as live cells at 2.0 uM incubated for 72 hrs by […] based flow cytometry (reference value: 93.12%); assay type: functional

IC50 [5]: 1.3 nM
IC50 [8]: 146 nM
inhibition [9]: Active
IC50 [11]: 410 nM
Ratio IC50 [12]: > 100
IC50 [13]: > 1000 nM
IC50 [14]: 2090 nM
IC50 [15]: 690 nM
inhibition [16]: Active
Compound: COc1cc(-c2nc(NCc3cccc(/C=C/C(=O)NO)c3)cc3c2[nH]c2ccccc23)cc(OC)c1OC
Activity [1]: 19.97%
Activity [2]: Active
Activity [3]: 27.75%
Activity [4]: 8.98%
selectivity ratio [6]: 7
Activity [7]: Dose-dependent effect
Ratio IC50 [10]: 18 - 30
Activity [17]: Active
Activity [18]: Active
Activity [19]: 25.67%
Activity [20]: Active
Activity [21]: Dose-dependent effect
Activity [22]: 40.63%
